Source: ChEMBL document CHEMBL4680108, “Ancistrolikokine E, a 5,8'-Coupled Naphthylisoquinoline Alkaloid, Eliminates the Tolerance of Cancer Cells to Nutrition Starvation by Inhibition of the Akt/mTOR/Autophagy Signaling Pathway” (2018)
Calls of active or inactive are those of the source. No cut-off for these calls is given here.

Legend:
[1] = test system: PANC-1; assay: Inhibition of Akt/mTOR signaling pathway in human PANC-1 cells cultured in nutrient-deprived medium assessed as decrease in phosphorylated Akt level at S473 residue at 40 uM measured after 6 hrs by Western blot analysis relative to control; assay type: cell-based
Summary of the method: (§1)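 Western blot of PANC-1 cells exposed to compound at different concentrations for 6 h in NDM or DMEM. Probed for total and phosphorylated Akt and mTOR and for GβL. Band levels compared with untreated control cells in NDM.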

[2] = test system: PANC-1; assay: Inhibition of autophagy in human PANC-1 cells cultured in nutrient-deprived medium assessed as inhibition of Beclin-1 expression after 6 hrs by Western blot analysis; assay type: functional, cell-based; settings: dose 2.5-40 µM
[3] = test system: PANC-1; assay: Inhibition of autophagy in human PANC-1 cells cultured in nutrient-deprived medium assessed as inhibition of Atg12 expression after 6 hrs by Western blot analysis; assay type: functional, cell-based; settings: dose 2.5-40 µM
[4] = test system: PANC-1; assay: Induction of apoptosis in human PANC-1 cells cultured in nutrient-deprived medium assessed as inhibition of caspase-3 measured after 6 hrs by Western blot analysis; assay type: functional, cell-based; settings: dose 2.5-40 µM
Summary of the method: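 PANC-1 cells in NDM or DMEM exposed to compound at different concentrations for 6 h, then immunoblotted for Bcl-2, Bcl-xL and caspase-3.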

[5] = test system: PANC-1; assay: Anticancer activity against human PANC-1 cells assessed as cell death at 10 uM measured after 13 hrs by digital cell imaging analysis; assay type: functional, cell-based
Summary of the method: (§2)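 PANC-1 cells (3 × 10^6) in 35 mm dishes in nutrient-deprived medium (NDM), treated with 10 μM; kept in a stage-top incubator at 37 °C, 5% CO2. Phase-contrast images taken every 10 min for 24 h (145 frames, 20× objective). Untreated cells in NDM served as control.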

[6] = test system: PANC-1; assay: Inhibition of autophagy in human PANC-1 cells cultured in nutrient-deprived medium assessed as inhibition of LC3-2 expression at 40 uM after 6 hrs in presence of chloroquine by Western blot analysis; assay type: functional, cell-based
[7] = test system: PANC-1; assay: Inhibition of Akt/mTOR signaling pathway in human PANC-1 cells cultured in nutrient-deprived medium assessed as decrease in total Akt level at 40 uM measured after 6 hrs by Western blot analysis relative to control; assay type: cell-based; summary of the method: as §1
[8] = test system: PANC-1; assay: Induction of apoptotic cell death in human PANC-1 cells cultured in nutrient-deprived medium assessed as formation of apoptotic bodies at 5 uM measured after 24 hrs by Hoechst 33342 staining based phase-contrast digital microscopy; assay type: functional
Summary of the method: (§3)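 Cells (2 × 10^5) plated in 35 mm dishes, left 24 h to attach, washed twice with PBS, then given 5 μM in NDM for 24 h. Hoechst 33342 added directly to the medium for 5 min. Imaged in phase-contrast and fluorescence modes (20× objective).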

[9] = test system: PANC-1; assay: Inhibition of Akt/mTOR signaling pathway in human PANC-1 cells cultured in nutrient-deprived medium assessed as decrease in total mTOR level measured after 6 hrs by Western blot analysis; assay type: cell-based; settings: dose 2.5-40 µM; summary of the method: as §1
[10] = test system: PANC-1; assay: Induction of morphological changes in human PANC-1 cells cultured in nutrient-deprived medium assessed as cell death measured after 24 hrs by ethidium bromide/acridine orange staining based phase contrast microscopy; assay type: functional; settings: dose 1.25-5 µM
Summary of the method: (§4)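 PANC-1 cells (2 × 10^5/well) attached in DMEM for 24 h, washed twice with PBS, then treated in NDM (1.25, 2.5, 5 μM; control in NDM alone) for 24 h. Stained with ethidium bromide/acridine orange and imaged in phase-contrast and red/green fluorescence modes (20× objective).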

[11] = test system: PANC-1; assay: Induction of necrosis in human PANC-1 cells cultured in nutrient-deprived medium assessed as round cell morphology at 5 uM measured after 24 hrs by ethidium bromide/acridine orange staining based phase contrast microscopy; assay type: functional; summary of the method: as §4
[12] = test system: PANC-1; assay: Inhibition of Akt/mTOR signaling pathway in human PANC-1 cells cultured in nutrient-deprived medium assessed as decrease in total Akt level measured after 6 hrs by Western blot analysis; assay type: cell-based; settings: dose 2.5-40 µM; summary of the method: as §1
[13] = test system: PANC-1; assay: Inhibition of Akt/mTOR signaling pathway in human PANC-1 cells cultured in nutrient-deprived medium assessed as decrease in GbetaL level measured after 6 hrs by Western blot analysis; assay type: cell-based; settings: dose 2.5-40 µM; summary of the method: as §1
[14] = test system: PANC-1; assay: Anti-austerity activity against nutrient-deprived human PANC-1 cells assessed as cell death incubated for 24 hrs by WST-8 assay; assay type: functional
Summary of the method: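 Human PANC-1 pancreatic cancer cells tested in parallel in nutrient-deprived medium (NDM) and in nutrient-rich DMEM. PC50 is the concentration that kills 50% of cells in NDM without toxicity in DMEM.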

[15] = test system: PANC-1; assay: Induction of apoptotic cell death in human PANC-1 cells cultured in nutrient-deprived medium assessed as membrane blebbing at 5 uM measured after 24 hrs by Hoechst 33342 staining based phase-contrast digital microscopy; assay type: functional; summary of the method: as §3
[16] = test system: PANC-1; assay: Inhibition of autophagy in human PANC-1 cells cultured in nutrient-deprived medium assessed as inhibition of LC3-1 expression after 6 hrs by Western blot analysis; assay type: functional, cell-based; settings: dose 2.5-40 µM
[17] = test system: PANC-1; assay: Induction of apoptotic cell death in human PANC-1 cells cultured in nutrient-deprived medium assessed as chromatin fragmentation at 5 uM measured after 24 hrs by Hoechst 33342 staining based phase-contrast digital microscopy; assay type: functional; summary of the method: as §3
[18] = test system: PANC-1; assay: Induction of necrosis in human PANC-1 cells cultured in nutrient-deprived medium assessed as leakage of cellular contents in to the medium at 5 uM measured after 24 hrs by ethidium bromide/acridine orange staining based phase contrast microscopy; assay type: functional, cell-based; summary of the method: as §4
[19] = test system: PANC-1; assay: Inhibition of autophagy in human PANC-1 cells cultured in nutrient-deprived medium assessed as inhibition of LC3-2 expression after 6 hrs by Western blot analysis; assay type: functional, cell-based; settings: dose 2.5-40 µM
[20] = test system: PANC-1; assay: Inhibition of Akt/mTOR signaling pathway in human PANC-1 cells cultured in nutrient-deprived medium assessed as decrease in phosphorylated Akt level at S473 residue measured after 6 hrs by Western blot analysis; assay type: cell-based; settings: dose 2.5-40 µM; summary of the method: as §1
[21] = test system: PANC-1; assay: Anticancer activity against human PANC-1 cells assessed as inhibition of cell motility at 10 uM measured within 90 mins by digital cell imaging analysis; assay type: functional, cell-based; settings: time min <=90; summary of the method: as §2
[22] = test system: PANC-1; assay: Induction of apoptotic cell death in human PANC-1 cells cultured in nutrient-deprived medium assessed as intact nuclei at 5 uM measured after 24 hrs by Hoechst 33342 staining based phase-contrast digital microscopy; assay type: functional; summary of the method: as §3

In the case of `COc1cc(OC)c(-c2ccc(O)c3c(OC)cc(C)cc23)c2c1C(C)=N[C@H](C)C2`, the inhibition [1] is reported as 99%, the inhibition [2] is reported as “Dose-dependent effect” and the inhibition [3] is reported as “Dose-dependent effect”. The inhibition [4] was “Active”, the Activity [5] was “Active” and the inhibition [6] was “Active”. The inhibition [7] was 86%, the Activity [8] was “inactive” and the inhibition [9] was “Dose-dependent effect”. For the same compound, the Activity [10] was “Dose-dependent effect”, the Activity [11] was “Active” and the inhibition [12] was “Dose-dependent effect”. For the same compound, the inhibition [13] was “Dose-dependent effect”, the Activity [14] was “Dose-dependent effect” and the PC50 [14] was 2.5 µM. For the same compound, the Activity [15] was “Active”, the inhibition [16] was “Dose-dependent effect” and the Activity [17] was “inactive”. For the same compound, the Activity [18] was “Active”, the inhibition [19] was “Dose-dependent effect” and the inhibition [20] was “Dose-dependent effect”. The inhibition [21] was “Active” and the Activity [22] was “Active”.
